This note sets out measurements from ChEMBL document CHEMBL3763086, “Salicylanilide N-monosubstituted carbamates: Synthesis and in vitro antimicrobial activity” (2016).

Molecules are shown by their SMILES. Converted amounts (≈) assume the structure as drawn.

Format in all cases: functional
Assay [1] deals with Pichia kudriavzevii. As to the kind of experiment: Antifungal activity against Candida krusei E28 after 48 hrs by microbroth dilution method. Conditions: E28, 48 h. On the technique in general: Broth dilution looks for growth in wells or tubes with falling amounts of substance.
For assay [2], the system named is Klebsiella pneumoniae. Description: Antibacterial activity against ESBL-positive Klebsiella pneumoniae J 14368/08 after 48 hrs by microbroth dilution method. Particulars: J 14368/08, 48 h. An outline of the steps:
(§1)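 Microbroth dilution modified per M07-A07 in Mueller-Hinton broth, pH 7.4 (±0.2). Inoculum in sterile water adjusted to 0.5 McFarland. MIC taken as growth reduction of at least 90% (IC90) versus control, read visually and at 540 nm after 24 and 48 h incubation in the dark.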

The test system of assay [3] is Staphylococcus epidermidis. As to the kind of experiment: Antibacterial activity against Staphylococcus epidermidis H 6966/08 after 24 hrs by microbroth dilution method. Conditions: H 6966/08, 24 h. The method in brief:
as §1

Assay [4] has as its system Candida tropicalis. As to the kind of experiment: Antifungal activity against Candida tropicalis 156 after 48 hrs by microbroth dilution method. Conditions: Candida tropicalis, 156, 48 h.
For assay [5], the system named is Klebsiella pneumoniae. Description: Antibacterial activity against ESBL-positive Klebsiella pneumoniae J 14368/08 after 24 hrs by microbroth dilution method. Conditions: J 14368/08, 24 h. An outline of the steps: as §1
Assay [6] has as its system Nakaseomyces glabratus. Description: Antifungal activity against Candida glabrata 20/I after 24 hrs by microbroth dilution method.
Assay [7] relates to Lichtheimia corymbifera. As to the kind of experiment: Antifungal activity against Absidia corymbifera 272 after 48 hrs by microbroth dilution method. Particulars: Lichtheimia corymbifera, 272, 48 h.
In assay [8] the test system is Staphylococcus epidermidis. As to the kind of experiment: Antibacterial activity against Staphylococcus epidermidis H 6966/08 after 48 hrs by microbroth dilution method. Conditions: H 6966/08, 48 h. An outline of the steps:
as §1

Assay [9] concerns Trichophyton mentagrophytes. As to the kind of experiment: Antifungal activity against Trichophyton mentagrophytes 445 after 72 hrs by microbroth dilution method. Conditions: Trichophyton mentagrophytes, 445, 72 h.
Assay [10] has as its system Lichtheimia corymbifera. Description: Antifungal activity against Absidia corymbifera 272 after 24 hrs by microbroth dilution method. Particulars: Lichtheimia corymbifera, 272, 24 h.
In assay [11] the test system is Candida albicans. As to the kind of experiment: Antifungal activity against Candida albicans ATCC 44859 after 24 hrs by microbroth dilution method. Particulars: ATCC 44859, 24 h.
Assay [12] has as its system Candida albicans. Description: Antifungal activity against Candida albicans ATCC 44859 after 48 hrs by microbroth dilution method. Particulars: ATCC 44859, 48 h.
In assay [13] the test system is Trichosporon asahii. As to the kind of experiment: Antifungal activity against Trichosporon asahii 1188 after 48 hrs by microbroth dilution method. Particulars: Trichosporon asahii, 1188, 48 h.
In assay [14] the test system is Pichia kudriavzevii. As to the kind of experiment: Antifungal activity against Candida krusei E28 after 24 hrs by microbroth dilution method. Conditions: E28, 24 h.
Assay [15] has as its system Staphylococcus aureus. As to the kind of experiment: Antibacterial activity against methicillin-resistant Staphylococcus aureus H 5996/08 after 48 hrs by microbroth dilution method. Conditions: H 5996/08, 48 h. The method in brief:
(§2)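 Microdilution broth method modified after M07-A07 in Mueller-Hinton broth adjusted to pH 7.4 (±0.2). Inoculum prepared in sterile water to 0.5 McFarland (1.5 × 10^8 CFU/mL). MIC taken as growth reduction versus control (IC95 per table header), read visually and spectrophotometrically at 540 nm after 24 and 48 h incubation in the dark.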

Assay [16] concerns Candida tropicalis. Description: Antifungal activity against Candida tropicalis 156 after 24 hrs by microbroth dilution method. Particulars: Candida tropicalis, 156, 24 h.
For assay [17], the system named is Trichophyton mentagrophytes. As to the kind of experiment: Antifungal activity against Trichophyton mentagrophytes 445 after 120 hrs by microbroth dilution method. Conditions: Trichophyton mentagrophytes, 445, 120 h.
In assay [18] the test system is Escherichia coli. As to the kind of experiment: Antibacterial activity against Escherichia coli CCM 4517 after 48 hrs by microbroth dilution method. Particulars: CCM 4517, 48 h. The method in brief: as §1
The test system of assay [19] is Escherichia coli. Description: Antibacterial activity against Escherichia coli CCM 4517 after 24 hrs by microbroth dilution method. Particulars: CCM 4517, 24 h. An outline of the steps:
as §1

Assay [20] has as its system Trichosporon asahii. As to the kind of experiment: Antifungal activity against Trichosporon asahii 1188 after 24 hrs by microbroth dilution method. Particulars: Trichosporon asahii, 1188, 24 h.
The test system of assay [21] is Staphylococcus aureus. As to the kind of experiment: Antibacterial activity against methicillin-resistant Staphylococcus aureus H 5996/08 after 24 hrs by microbroth dilution method. Conditions: H 5996/08, 24 h. An outline of the steps:
as §2

Assay [22] deals with Enterococcus sp. As to the kind of experiment: Antibacterial activity against Enterococcus sp. J 14365/08 after 48 hrs by microbroth dilution method. Conditions: J 14365/08, 48 h. An outline of the steps:
as §1

Assay [23] deals with Staphylococcus aureus. Description: Antibacterial activity against Staphylococcus aureus CCM 4516/08 after 48 hrs by microbroth dilution method. Particulars: CCM 4516/08, 48 h. The method in brief:
as §2

Assay [24] has as its system Enterococcus sp. As to the kind of experiment: Antibacterial activity against Enterococcus sp. J 14365/08 after 24 hrs by microbroth dilution method. Conditions: J 14365/08, 24 h. The method in brief: as §1
Assay [25] has as its system Nakaseomyces glabratus. As to the kind of experiment: Antifungal activity against Candida glabrata 20/I after 48 hrs by microbroth dilution method.
Assay [26] has as its system Klebsiella pneumoniae. As to the kind of experiment: Antibacterial activity against Klebsiella pneumoniae D 11750/08 after 48 hrs by microbroth dilution method. Conditions: D 11750/08, 48 h. The method in brief: as §1
Assay [27] has as its system Klebsiella pneumoniae. Description: Antibacterial activity against Klebsiella pneumoniae D 11750/08 after 24 hrs by microbroth dilution method. Particulars: D 11750/08, 24 h. The method in brief:
as §1

Assay [28] has as its system Staphylococcus aureus. As to the kind of experiment: Antibacterial activity against Staphylococcus aureus CCM 4516/08 after 24 hrs by microbroth dilution method. Particulars: CCM 4516/08, 24 h. The method in brief:
as §1

A word on the MIC: it is the lowest concentration that inhibits growth of the organism. For the molecule `O=C(NCCc1ccccc1)Oc1ccc(Cl)cc1C(=O)Nc1ccc(F)cc1`, the MIC was over 500 µM in [1]; over 500 µM in assay [2]; 15.6 µM (≈ 6.45 µg/mL) in assay [3]; over 500 µM in assay [4]; over 500 µM in [5]; 125 µM (≈ 51.6 µg/mL) in assay [6]. The MIC is over 500 µM in assay [7]; 15.6 µM (≈ 6.45 µg/mL) in assay [8]; over 500 µM in [9]; over 500 µM in assay [10]; 250 µM (≈ 103 µg/mL) in [11]; over 500 µM in assay [12]. Moreover, the minimal inhibitory concentration (MIC) is over 500 µM in assay [13]; 125 µM (≈ 51.6 µg/mL) in assay [14]; 62.5 µM (≈ 25.8 µg/mL) in assay [15]; over 500 µM in assay [16]; over 500 µM in [17]; over 500 µM in assay [18]. The minimal inhibitory concentration (MIC) in assay [19] was over 500 µM; in assay [20] it was 125 µM (≈ 51.6 µg/mL); in assay [21] it was 15.6 µM (≈ 6.45 µg/mL); in [22] it was over 500 µM; in assay [23], 15.6 µM (≈ 6.45 µg/mL); in [24], over 500 µM. The minimal inhibitory concentration (MIC) in [25] is over 500 µM; in assay [26], over 500 µM; in assay [27], over 500 µM; in assay [28], 7.81 µM (≈ 3.22 µg/mL).
On to `C[C@@H]1[C@H](O)[C@@H](C)/C=C/C=C/C=C/C=C/C=C/C=C/C=C/[C@H](O[C@@H]2O[C@H](C)[C@@H](O)[C@H](N)[C@@H]2O)C[C@@H]2O[C@](O)(C[C@@H](O)C[C@@H](O)[C@H](O)CC[C@@H](O)C[C@@H](O)CC(=O)O[C@H]1C)C[C@H](O)[C@H]2C(=O)O` [AMPHOTERICIN B], for which the MIC in assay [1] is 1.95 µM (≈ 1.8 µg/mL); in assay [4] it was 1.95 µM (≈ 1.8 µg/mL); in [6] it was 0.98 µM (≈ 0.906 µg/mL); in assay [7], 7.81 µM (≈ 7.22 µg/mL); in [9] it was 1.95 µM (≈ 1.8 µg/mL); in assay [10] it was 7.81 µM (≈ 7.22 µg/mL). For the same molecule, the MIC was found to be 0.12 µM (≈ 0.111 µg/mL) in assay [11]; 0.49 µM (≈ 0.453 µg/mL) in assay [12]; 0.98 µM (≈ 0.906 µg/mL) in [13]; 1.95 µM (≈ 1.8 µg/mL) in assay [14]; 1.95 µM (≈ 1.8 µg/mL) in [16]; 1.95 µM (≈ 1.8 µg/mL) in assay [17]. Besides, the figures for the minimal inhibitory concentration (MIC) in assay [20] and in assay [25] were 0.49 µM (≈ 0.453 µg/mL) and 1.95 µM (≈ 1.8 µg/mL), respectively.
For the molecule `OC(Cn1cncn1)(Cn1cncn1)c1ccc(F)cc1F` [FLUCONAZOLE], the MIC is 250 µM (≈ 76.6 µg/mL) in [1]; over 500 µM in assay [4]; 31.2 µM (≈ 9.57 µg/mL) in [6]; over 500 µM in assay [7]; 7.81 µM (≈ 2.39 µg/mL) in [9]; over 500 µM in assay [10]. Further, the minimum inhibitory concentration (MIC) was 0.24 µM (≈ 0.0735 µg/mL) in assay [11]; 0.24 µM (≈ 0.0735 µg/mL) in assay [12]; 500 µM (≈ 153 µg/mL) in assay [13]; 125 µM (≈ 38.3 µg/mL) in assay [14]; over 500 µM in assay [16]; 125 µM (≈ 38.3 µg/mL) in assay [17]. Further, the MIC in [20] was found to be 250 µM (≈ 76.6 µg/mL); in assay [25], 500 µM (≈ 153 µg/mL).
For `CC1(C)S[C@@H]2[C@H](NC(=O)Cc3ccccc3)C(=O)N2[C@H]1C(=O)O` [PENICILLIN G], the MIC in assay [2] is over 500 µM; in assay [3], 250 µM (≈ 83.6 µg/mL); in [5], over 500 µM; in [8], 250 µM (≈ 83.6 µg/mL); in [15], 125 µM (≈ 41.8 µg/mL); in assay [18], 125 µM (≈ 41.8 µg/mL). Further, the MIC in assay [19] turned out to be 125 µM (≈ 41.8 µg/mL); in assay [21], 62.5 µM (≈ 20.9 µg/mL); in assay [22] it was 15.6 µM (≈ 5.22 µg/mL); in [23], 0.98 µM (≈ 0.328 µg/mL); in assay [24] it was 7.81 µM (≈ 2.61 µg/mL); in [26], 500 µM (≈ 167 µg/mL). The MIC in assay [27] is 500 µM (≈ 167 µg/mL); in assay [28], 0.98 µM (≈ 0.328 µg/mL).
